Results as given in ChEMBL document CHEMBL1921722, “In vitro and in vivo evaluation of select kahalalide F analogs with antitumor and antifungal activities” (Bioorg Med Chem, 2011).
Activity calls are given as the source filed them. The rule behind the calls is not given here.

Assays:
[1] = test system: MDA-MB-435; assay: Cytotoxicity against human MDA-MB-435 cells by sulforhodamine B assay; format: functional
Procedure, shortened: (§1)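 NCI Developmental Therapeutics Program 60-cell-line human tumor panel screen, run at NCI. A single-concentration pre-screen was followed by a five-concentration dose-response in 10-fold steps. GI50 is the concentration that reduces growth of treated cells to half that of untreated control cells. TGI is the concentration that completely halts growth.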

[2] = test system: SNB-75; assay: Cytotoxicity against human SNB75 cells assessed as cell growth at 8 uM by sulforhodamine B assay relative to control; format: functional; settings: read-out: Activity
[3] = test system: NCI-H322M; assay: Cytotoxicity against human NCI-H322M cells assessed as cell growth at 8 uM by sulforhodamine B assay relative to control; format: functional; settings: read-out: Activity
[4] = test system: SK-OV-3; assay: Cytotoxicity against human SKOV3 cells assessed as cell growth at 8 uM by sulforhodamine B assay relative to control; format: functional; settings: read-out: Activity
[5] = test system: RPMI-8226; assay: Cytotoxicity against human RPMI8226 cells by sulforhodamine B assay; format: functional; procedure, shortened: as §1
[6] = test system: Hs-578T; assay: Cytotoxicity against human Hs578T cells assessed as cell growth at 800 nM by sulforhodamine B assay relative to control; format: functional; settings: read-out: Activity
[7] = test system: SR; assay: Cytotoxicity against human SR cells assessed as cell growth at 80 nM by sulforhodamine B assay relative to control; format: functional; settings: read-out: Activity
[8] = test system: MOLT-4; assay: Cytotoxicity against human MOLT4 cells assessed as cell growth at 80 nM by sulforhodamine B assay relative to control; format: functional; settings: read-out: Activity
[9] = test system: IGROV-1; assay: Cytotoxicity against human IGROV1 cells by sulforhodamine B assay; format: functional; procedure, shortened: as §1
[10] = test system: SK-MEL-2; assay: Cytotoxicity against human SK-MEL-2 cells assessed as cell growth at 80 nM by sulforhodamine B assay relative to control; format: functional; settings: read-out: Activity
[11] = test system: NCI/ADR-RES; assay: Cytotoxicity against human NCI/ADR-RES cells by sulforhodamine B assay; format: functional; procedure, shortened: as §1
[12] = test system: Mus musculus; assay: Acute toxicity in athymic nude mouse assessed as mortality at 400 mg/kg, […] after 19 days; format: organism-based; set-up: dose 400 mg/kg, route intraperitoneal; settings: in vivo, ip, 456 h
[13] = test system: HCC 2998; assay: Cytotoxicity against human HCC2998 cells assessed as cell growth at 8 nM by sulforhodamine B assay relative to control; format: functional; settings: read-out: Activity
[14] = test system: TK-10; assay: Cytotoxicity against human TK10 cells by sulforhodamine B assay; format: functional; procedure, shortened: as §1
[15] = test system: A498; assay: Cytotoxicity against human A498 cells assessed as cell growth at 8 uM by sulforhodamine B assay relative to control; format: functional; settings: read-out: Activity
Procedure, shortened: (§2)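 Run at NCI in the DTP 60-cell-line human tumor panel by standard procedure. Compounds were first screened at a single concentration, then tested at five tenfold-spaced concentrations. GI50 is the concentration reducing treated-cell growth to half that of untreated controls; TGI is the concentration completely halting growth.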

[16] = test system: SK-MEL-5; assay: Cytotoxicity against human SK-MEL-5 cells assessed as cell growth at 8 uM by sulforhodamine B assay relative to control; format: functional; settings: read-out: Activity
[17] = test system: MDA-MB-231; assay: Cytotoxicity against human MDA-MB-231 cells assessed as cell growth at 80 nM by sulforhodamine B assay relative to control; format: functional; settings: read-out: Activity
[18] = test system: OVCAR-3; assay: Cytotoxicity against human OVCAR3 cells assessed as cell growth at 8 uM by sulforhodamine B assay relative to control; format: functional; settings: read-out: Activity
[19] = test system: OVCAR-5; assay: Cytotoxicity against human OVCAR5 cells by sulforhodamine B assay; format: functional; procedure, shortened: as §1
[20] = test system: OVCAR-3; assay: Cytotoxicity against human OVCAR3 cells assessed as cell growth at 80 nM by sulforhodamine B assay relative to control; format: functional; settings: read-out: Activity
[21] = test system: NCI-H23; assay: Cytotoxicity against human NCI-H23 cells assessed as cell growth at 8 nM by sulforhodamine B assay relative to control; format: functional; settings: read-out: Activity
[22] = test system: BT-549; assay: Cytotoxicity against human BT549 cells by sulforhodamine B assay; format: functional; procedure, shortened: as §2
[23] = test system: ACHN; assay: Cytotoxicity against human ACHN cells assessed as cell growth at 800 nM by sulforhodamine B assay relative to control; format: functional; settings: read-out: Activity; procedure, shortened: as §2
[24] = test system: ACHN; assay: Cytotoxicity against human ACHN cells by sulforhodamine B assay; format: functional; procedure, shortened: as §2
[25] = test system: SK-MEL-28; assay: Cytotoxicity against human SK-MEL-28 cells assessed as cell growth at 8 nM by sulforhodamine B assay relative to control; format: functional; settings: read-out: Activity
[26] = test system: HOP-92; assay: Cytotoxicity against human HOP92 cells assessed as cell growth at 800 nM by sulforhodamine B assay relative to control; format: functional; settings: read-out: Activity
[27] = test system: NCI-H23; assay: Cytotoxicity against human NCI-H23 cells assessed as cell growth at 8 uM by sulforhodamine B assay relative to control; format: functional; settings: read-out: Activity
[28] = test system: HL-60(TB); assay: Cytotoxicity against human HL-60(TB) cells by sulforhodamine B assay; format: functional
Procedure, shortened: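 NCI Developmental Therapeutics Program 60-cell-line human tumor panel, standard procedure. Single-concentration prescreen first; active compounds then tested at five concentrations. GI50 is the concentration reducing growth of treated cells to half that of untreated controls.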

[29] = test system: A498; assay: Cytotoxicity against human A498 cells assessed as cell growth at 8 nM by sulforhodamine B assay relative to control; format: functional; settings: read-out: Activity; procedure, shortened: as §2
[30] = test system: UACC-257; assay: Cytotoxicity against human UACC257 cells assessed as cell growth at 8 nM by sulforhodamine B assay relative to control; format: functional; settings: read-out: Activity
[31] = test system: T47D; assay: Cytotoxicity against human T47D cells assessed as cell growth at 8 uM by sulforhodamine B assay relative to control; format: functional; settings: read-out: Activity
[32] = test system: DU-145; assay: Cytotoxicity against human DU145 cells assessed as cell growth at 80 uM by sulforhodamine B assay relative to control; format: functional; settings: read-out: Activity
[33] = test system: Mus musculus; assay: Acute toxicity in athymic nude mouse assessed as mortality at 25 mg/kg, […]; format: organism-based; set-up: dose 25 mg/kg, route intraperitoneal; settings: in vivo, ip, 576 h
[34] = test system: SN12C; assay: Cytotoxicity against human SN12C cells assessed as cell growth at 80 uM by sulforhodamine B assay relative to control; format: functional; settings: read-out: Activity
[35] = test system: SNB-75; assay: Cytotoxicity against human SNB75 cells assessed as cell growth at 80 nM by sulforhodamine B assay relative to control; format: functional; settings: read-out: Activity
[36] = test system: OVCAR-4; assay: Cytotoxicity against human OVCAR4 cells assessed as cell growth at 800 nM by sulforhodamine B assay relative to control; format: functional; settings: read-out: Activity
[37] = test system: Staphylococcus aureus; assay: Antimicrobial activity against methicillin-resistant Staphylococcus aureus ATCC 43300 by CLSI method; format: functional, organism-based
[38] = test system: DU-145; assay: Cytotoxicity against human DU145 cells assessed as cell growth at 800 nM by sulforhodamine B assay relative to control; format: functional; settings: read-out: Activity
[39] = test system: HL-60(TB); assay: Cytotoxicity against human HL-60(TB) cells assessed as cell growth at 80 nM by sulforhodamine B assay relative to control; format: functional; settings: read-out: Activity
[40] = test system: MCF7; assay: Cytotoxicity against human MCF7 cells assessed as cell growth at 800 nM by sulforhodamine B assay relative to control; format: functional; settings: read-out: Activity

C/C=C1\NC(=O)[C@H](Cc2ccccc2)NC(=O)[C@@H](C(C)C)NC(=O)[C@@H]([C@@H](C)CC)NC(=O)[C@H](NC(=O)[C@H](NC(=O)[C@H](CCCNCc2ccc(F)c(C)c2)NC(=O)[C@H]2CCCN2C(=O)[C@H](NC(=O)[C@@H](NC(=O)[C@@H](NC(=O)[C@H](NC(=O)CCCC(C)C)C(C)C)[C@@H](C)O)C(C)C)C(C)C)[C@@H](C)CC)[C@@H](C)OC(=O)[C@H](C(C)C)NC1=O
GI50 [1]: 1150 nM
TGI ([1]; read-out: pTGI (converted)): 2190 nM
growth at 8 µM [2]: -73%
growth at 8 µM [3]: -95%
growth at 8 µM [4]: -96%
GI50 ([5]; read-out: GI50): 885 nM
TGI ([5]; read-out: TGI): 2260 nM
GI50 ([5]; read-out: pGI50 (converted)): 891 nM
TGI ([5]; read-out: pTGI (converted)): 2240 nM
growth at 0.8 µM [6]: -5%
growth at 0.08 µM [7]: 89%
growth at 0.08 µM [8]: 97%
GI50 [9]: 708 nM
TGI ([9]; read-out: pTGI (converted)): 1860 nM
growth at 0.08 µM [10]: 101%
GI50 [11]: 1320 nM
LC50 [11]: 5250 nM
TGI ([11]; read-out: pTGI (converted)): 2630 nM
Activity [12]: Toxic
growth at 0.008 µM [13]: 108%
GI50 [14]: 1480 nM
TGI ([14]; read-out: pTGI (converted)): 2880 nM
growth at 8 µM [15]: -92%
growth at 8 µM [16]: -100%
growth at 0.08 µM [17]: 98%
growth at 8 µM [18]: -94%
GI50 [19]: 813 nM
LC50 [19]: 3800 nM
TGI ([19]; read-out: pTGI (converted)): 1740 nM
growth at 0.08 µM [20]: 88%
growth at 0.008 µM [21]: 102%
GI50 [22]: 1230 nM
LC50 [22]: 4570 nM
TGI ([22]; read-out: pTGI (converted)): 2340 nM
growth at 0.8 µM [23]: 81%
LC50 [24]: 4070 nM
GI50 ([24]; read-out: GI50): 1120 nM
TGI ([24]; read-out: TGI): 2140 nM
GI50 ([24]; read-out: pGI50 (converted)): 1120 nM
TGI ([24]; read-out: pTGI (converted)): 2140 nM
growth at 0.008 µM [25]: 97%
growth at 0.8 µM [26]: 92%
growth at 8 µM [27]: -77%
GI50 [28]: 1580 nM
TGI ([28]; read-out: pTGI (converted)): 3090 nM
growth at 0.008 µM [29]: 102%
growth at 0.008 µM [30]: 102%
growth at 8 µM [31]: -61%
growth at 80 µM [32]: -91%
Activity [33]: Toxic
growth at 80 µM [34]: -96%
growth at 0.08 µM [35]: 115%
growth at 0.8 µM [36]: 7%
Activity [37]: inactive
growth at 0.8 µM [38]: -85%
growth at 0.08 µM [39]: 97%
growth at 0.8 µM [40]: 80%
